Measurements reported in ChEMBL document CHEMBL1165965, “Synthesis and structure-activity relationships of 1,2,3,4-tetrahydropyrido[2,3-b]pyrazines as potent and selective inhibitors of the anaplastic lymphoma kinase” (Bioorg Med Chem, 2010).

Assays:
[1] = Inhibition of FLT3 ITD mutant at 1 uM
Method in brief: (§1)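 Single-concentration screen on the Ambit KINOMEscan platform, run against a panel of 250–400 kinases. Per-kinase inhibition was also summarized as S(90), the fraction of kinases inhibited by more than 90%.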

[2] = molecular target: T1, Rhodopsin kinase GRK7 (Homo sapiens) (UniProt Q8WTQ7); test: Inhibition of GRK7 at 1 uM
T1 sequence (whole entry): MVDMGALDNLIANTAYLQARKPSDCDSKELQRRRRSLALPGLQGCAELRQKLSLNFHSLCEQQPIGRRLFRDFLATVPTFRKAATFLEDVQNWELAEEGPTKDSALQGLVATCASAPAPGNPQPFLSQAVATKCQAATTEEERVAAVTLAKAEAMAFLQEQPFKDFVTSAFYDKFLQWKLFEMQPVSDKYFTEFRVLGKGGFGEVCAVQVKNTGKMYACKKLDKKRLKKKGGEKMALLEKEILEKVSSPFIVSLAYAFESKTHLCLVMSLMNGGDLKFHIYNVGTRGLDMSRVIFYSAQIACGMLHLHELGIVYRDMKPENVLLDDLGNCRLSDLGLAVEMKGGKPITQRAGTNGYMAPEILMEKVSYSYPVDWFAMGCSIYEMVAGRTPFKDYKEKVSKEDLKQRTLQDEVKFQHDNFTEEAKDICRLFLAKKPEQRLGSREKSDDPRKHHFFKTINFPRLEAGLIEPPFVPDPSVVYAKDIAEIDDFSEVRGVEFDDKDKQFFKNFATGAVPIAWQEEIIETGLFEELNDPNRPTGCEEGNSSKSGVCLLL

[3] = molecular target: T2, Mitogen-activated protein kinase 12 (Homo sapiens) (UniProt P53778); test: Inhibition of p38-gamma at 1 uM
T2 sequence (whole entry): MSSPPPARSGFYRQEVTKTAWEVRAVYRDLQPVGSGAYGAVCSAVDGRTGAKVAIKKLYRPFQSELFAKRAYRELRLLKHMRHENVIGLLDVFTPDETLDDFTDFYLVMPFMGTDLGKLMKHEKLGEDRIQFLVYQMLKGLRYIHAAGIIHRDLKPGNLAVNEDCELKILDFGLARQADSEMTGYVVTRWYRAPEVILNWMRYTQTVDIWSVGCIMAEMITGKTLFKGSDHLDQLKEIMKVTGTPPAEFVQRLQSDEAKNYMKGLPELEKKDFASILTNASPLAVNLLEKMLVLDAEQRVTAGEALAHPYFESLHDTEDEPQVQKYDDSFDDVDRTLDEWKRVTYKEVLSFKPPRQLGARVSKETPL

[4] = molecular target: Hepatocyte growth factor receptor (Homo sapiens) (UniProt P08581); test: Inhibition of MET at 1 uM; method in brief: as §1
[5] = molecular target: Mitogen-activated protein kinase kinase kinase 1 (Homo sapiens) (UniProt Q13233); test: Inhibition of MAP3K1 at 1 uM
[6] = molecular target: T3, Aurora kinase A (Homo sapiens) (UniProt O14965); test: Inhibition of AURKA at 1 uM
T3 sequence (whole entry): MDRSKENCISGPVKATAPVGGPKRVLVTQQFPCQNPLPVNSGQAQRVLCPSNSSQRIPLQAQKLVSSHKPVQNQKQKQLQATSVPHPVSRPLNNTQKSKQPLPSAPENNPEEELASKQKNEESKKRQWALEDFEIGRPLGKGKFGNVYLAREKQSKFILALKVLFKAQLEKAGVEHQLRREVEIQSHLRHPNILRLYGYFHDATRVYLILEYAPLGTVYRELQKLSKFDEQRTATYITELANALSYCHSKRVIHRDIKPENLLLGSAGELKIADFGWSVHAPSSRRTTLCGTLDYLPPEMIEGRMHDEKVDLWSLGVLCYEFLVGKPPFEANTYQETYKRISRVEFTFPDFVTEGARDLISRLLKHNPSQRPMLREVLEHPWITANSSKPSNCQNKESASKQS
Method in brief: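 Ambit KINOMEscan screen at a single concentration across a 250–400 kinase panel, recorded as percent inhibition. Selectivity was expressed as S(90), the fraction of kinases inhibited >90%.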

[7] = molecular target: T4, Tyrosine-protein kinase receptor TYRO3 (Homo sapiens) (UniProt Q06418); test: Inhibition of TYRO3 at 1 uM
T4 sequence (whole entry): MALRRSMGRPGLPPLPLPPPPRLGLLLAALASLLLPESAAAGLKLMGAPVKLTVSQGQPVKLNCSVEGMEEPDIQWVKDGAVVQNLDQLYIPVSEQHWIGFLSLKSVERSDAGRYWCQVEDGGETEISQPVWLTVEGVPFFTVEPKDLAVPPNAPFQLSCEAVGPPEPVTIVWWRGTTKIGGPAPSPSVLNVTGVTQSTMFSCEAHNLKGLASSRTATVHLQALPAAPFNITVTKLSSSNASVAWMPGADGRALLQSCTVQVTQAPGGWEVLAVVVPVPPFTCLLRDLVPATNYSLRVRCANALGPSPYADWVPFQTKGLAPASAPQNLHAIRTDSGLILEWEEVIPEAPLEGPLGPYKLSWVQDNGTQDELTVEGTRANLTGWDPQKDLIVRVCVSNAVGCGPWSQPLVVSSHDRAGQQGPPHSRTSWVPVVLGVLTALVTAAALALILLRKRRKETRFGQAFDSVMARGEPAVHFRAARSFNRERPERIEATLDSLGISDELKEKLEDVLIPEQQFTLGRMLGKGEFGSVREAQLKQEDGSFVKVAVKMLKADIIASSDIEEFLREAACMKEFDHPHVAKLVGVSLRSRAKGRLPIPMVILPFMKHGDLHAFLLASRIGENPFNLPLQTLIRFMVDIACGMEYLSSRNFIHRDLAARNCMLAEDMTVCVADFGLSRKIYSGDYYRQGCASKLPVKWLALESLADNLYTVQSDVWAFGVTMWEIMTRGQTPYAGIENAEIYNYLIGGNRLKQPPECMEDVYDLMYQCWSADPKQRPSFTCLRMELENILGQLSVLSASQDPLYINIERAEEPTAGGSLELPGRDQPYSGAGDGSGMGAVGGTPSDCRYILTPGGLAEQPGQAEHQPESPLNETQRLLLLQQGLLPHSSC

[8] = molecular target: T5, Serine/threonine-protein kinase ULK3 (Homo sapiens) (UniProt Q6PHR2); test: Inhibition of ULK3 at 1 uM
T5 sequence (whole entry): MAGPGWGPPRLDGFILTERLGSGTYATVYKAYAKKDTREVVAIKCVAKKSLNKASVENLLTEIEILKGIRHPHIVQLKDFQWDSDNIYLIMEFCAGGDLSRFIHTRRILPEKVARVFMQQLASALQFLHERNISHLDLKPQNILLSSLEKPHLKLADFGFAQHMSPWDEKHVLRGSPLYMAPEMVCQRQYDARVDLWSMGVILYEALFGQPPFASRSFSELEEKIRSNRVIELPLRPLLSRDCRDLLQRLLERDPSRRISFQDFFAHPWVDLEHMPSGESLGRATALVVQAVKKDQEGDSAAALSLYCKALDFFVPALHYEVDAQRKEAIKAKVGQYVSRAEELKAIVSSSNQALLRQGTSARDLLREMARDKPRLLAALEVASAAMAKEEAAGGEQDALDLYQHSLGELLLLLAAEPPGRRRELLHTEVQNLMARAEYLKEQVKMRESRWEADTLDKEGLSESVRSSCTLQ

Sequence of Mitogen-activated protein kinase kinase kinase 1 (Homo sapiens) (Q13233 whole entry): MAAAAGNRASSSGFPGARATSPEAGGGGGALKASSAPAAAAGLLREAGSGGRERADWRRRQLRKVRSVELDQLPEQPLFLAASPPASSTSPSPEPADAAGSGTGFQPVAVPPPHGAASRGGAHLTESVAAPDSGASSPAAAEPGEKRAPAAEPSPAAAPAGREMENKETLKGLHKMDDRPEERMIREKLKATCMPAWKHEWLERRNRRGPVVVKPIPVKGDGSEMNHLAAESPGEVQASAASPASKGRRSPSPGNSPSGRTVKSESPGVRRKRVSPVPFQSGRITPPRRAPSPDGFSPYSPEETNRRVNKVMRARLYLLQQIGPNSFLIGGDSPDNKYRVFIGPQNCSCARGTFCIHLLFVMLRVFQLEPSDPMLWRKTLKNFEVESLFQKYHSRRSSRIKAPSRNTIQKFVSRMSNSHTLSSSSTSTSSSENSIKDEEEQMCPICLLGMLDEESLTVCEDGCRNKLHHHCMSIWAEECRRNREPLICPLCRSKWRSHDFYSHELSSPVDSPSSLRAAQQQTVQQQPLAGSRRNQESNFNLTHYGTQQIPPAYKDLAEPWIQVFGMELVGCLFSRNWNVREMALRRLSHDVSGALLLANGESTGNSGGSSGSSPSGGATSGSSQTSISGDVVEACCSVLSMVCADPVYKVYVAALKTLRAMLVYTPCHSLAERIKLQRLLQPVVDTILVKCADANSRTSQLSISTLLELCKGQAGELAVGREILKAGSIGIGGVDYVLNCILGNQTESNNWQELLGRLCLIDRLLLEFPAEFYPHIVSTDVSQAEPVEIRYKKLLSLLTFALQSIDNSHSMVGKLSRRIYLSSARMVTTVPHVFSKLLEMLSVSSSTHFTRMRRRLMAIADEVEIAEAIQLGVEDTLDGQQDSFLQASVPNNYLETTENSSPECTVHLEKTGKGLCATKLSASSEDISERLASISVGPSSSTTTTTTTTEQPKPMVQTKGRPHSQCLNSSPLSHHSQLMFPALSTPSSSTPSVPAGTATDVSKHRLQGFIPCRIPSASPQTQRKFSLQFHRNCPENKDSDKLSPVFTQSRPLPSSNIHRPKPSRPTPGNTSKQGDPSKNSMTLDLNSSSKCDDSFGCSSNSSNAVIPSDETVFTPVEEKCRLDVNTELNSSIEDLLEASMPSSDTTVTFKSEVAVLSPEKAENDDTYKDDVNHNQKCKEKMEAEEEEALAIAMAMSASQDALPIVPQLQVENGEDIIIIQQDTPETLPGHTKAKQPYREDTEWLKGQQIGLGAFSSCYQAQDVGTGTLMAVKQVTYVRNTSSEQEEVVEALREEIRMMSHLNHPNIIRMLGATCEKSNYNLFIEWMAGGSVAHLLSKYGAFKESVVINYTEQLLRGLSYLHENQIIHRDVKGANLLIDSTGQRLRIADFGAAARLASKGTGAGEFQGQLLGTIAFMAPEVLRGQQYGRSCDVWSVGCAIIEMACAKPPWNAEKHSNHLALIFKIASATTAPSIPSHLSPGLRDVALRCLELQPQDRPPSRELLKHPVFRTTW
Sequence of Hepatocyte growth factor receptor (Homo sapiens) (P08581 whole entry): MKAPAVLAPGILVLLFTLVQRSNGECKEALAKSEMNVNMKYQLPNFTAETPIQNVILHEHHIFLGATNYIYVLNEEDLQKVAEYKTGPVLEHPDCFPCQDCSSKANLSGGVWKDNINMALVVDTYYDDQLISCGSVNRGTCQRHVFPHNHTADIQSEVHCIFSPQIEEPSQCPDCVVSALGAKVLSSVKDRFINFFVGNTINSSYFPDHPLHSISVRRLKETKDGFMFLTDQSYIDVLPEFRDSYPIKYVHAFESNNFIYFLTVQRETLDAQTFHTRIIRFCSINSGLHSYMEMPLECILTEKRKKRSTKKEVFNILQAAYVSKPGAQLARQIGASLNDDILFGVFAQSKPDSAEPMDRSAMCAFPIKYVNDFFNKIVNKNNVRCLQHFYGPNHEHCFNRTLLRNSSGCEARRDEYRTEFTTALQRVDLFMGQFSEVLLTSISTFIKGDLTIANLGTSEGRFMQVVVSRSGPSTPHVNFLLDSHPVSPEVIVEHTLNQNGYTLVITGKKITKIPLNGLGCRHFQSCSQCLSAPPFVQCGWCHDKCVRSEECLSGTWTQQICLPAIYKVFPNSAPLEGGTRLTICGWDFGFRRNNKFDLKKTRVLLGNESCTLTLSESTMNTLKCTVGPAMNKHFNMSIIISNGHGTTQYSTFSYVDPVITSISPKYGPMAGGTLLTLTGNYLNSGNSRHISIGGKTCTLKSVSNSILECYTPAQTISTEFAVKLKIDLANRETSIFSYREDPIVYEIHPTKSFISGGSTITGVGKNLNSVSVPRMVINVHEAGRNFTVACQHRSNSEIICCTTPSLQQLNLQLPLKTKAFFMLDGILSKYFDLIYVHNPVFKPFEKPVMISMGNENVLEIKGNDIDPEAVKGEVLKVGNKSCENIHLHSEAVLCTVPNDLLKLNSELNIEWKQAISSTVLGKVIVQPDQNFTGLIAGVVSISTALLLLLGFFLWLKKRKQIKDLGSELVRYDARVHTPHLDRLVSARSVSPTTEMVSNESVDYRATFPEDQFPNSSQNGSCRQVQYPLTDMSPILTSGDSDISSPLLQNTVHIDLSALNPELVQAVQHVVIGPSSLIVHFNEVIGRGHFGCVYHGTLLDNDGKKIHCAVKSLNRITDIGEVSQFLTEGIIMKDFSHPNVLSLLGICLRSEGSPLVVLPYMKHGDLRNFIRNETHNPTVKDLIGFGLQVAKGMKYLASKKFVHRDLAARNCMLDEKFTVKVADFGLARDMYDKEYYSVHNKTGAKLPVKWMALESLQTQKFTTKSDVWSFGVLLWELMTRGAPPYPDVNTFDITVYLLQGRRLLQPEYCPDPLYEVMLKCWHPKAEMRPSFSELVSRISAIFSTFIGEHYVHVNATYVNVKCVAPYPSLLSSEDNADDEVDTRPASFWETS

Structure (SMILES) | inhibition [1] [%] | inhibition [2] [%] | inhibition [3] [%] | inhibition [4] [%] | inhibition [5] [%] | inhibition [6] [%] | inhibition [7] [%] | inhibition [8] [%]
CN1CCN(c2ccc(-c3cnc4c(c3)N(Cc3cc(Cl)ccc3C(F)(F)F)CCN4)cn2)CC1 | 90 | < 50 | < 50 | 82 | < 50 | < 50 | < 50 | < 50
CN1CCN(c2ccc(-c3cnc4c(c3)N(Cc3cc(F)ccc3F)CCN4)cn2)CC1 | < 50 | < 50 | < 50 | < 50 | < 50 | < 50 | < 50 | < 50
CN1CCN(c2ccc(-c3cnc4c(c3)N(Cc3cc(Cl)ccc3Cl)CCN4)cn2)CC1 | < 50 | < 50 | < 50 | 67 | < 50 | < 50 | < 50 | < 50
CN1CCN(c2ccc(-c3cnc4c(c3)N(Cc3c(F)ccc(F)c3Cl)CCN4)cn2)CC1 | < 50 | < 50 | < 50 | 94 | < 50 | < 50 | < 50 | < 50
FC(F)(F)c1ccc(Cl)cc1CN1CCNc2ncc(-c3ccnc(N4CCNCC4)c3)cc21 | 74 | 67 | < 50 | 94 | < 50 | 68 | < 50 | < 50

More lines, now with the values ahead:

inhibition [1] [%] | inhibition [2] [%] | inhibition [3] [%] | inhibition [4] [%] | inhibition [5] [%] | inhibition [6] [%] | inhibition [7] [%] | inhibition [8] [%] | Structure (SMILES)
< 50 | < 50 | < 50 | 86 | < 50 | 68 | < 50 | < 50 | CC(=O)N1CCN(c2cc(-c3cnc4c(c3)N(Cc3cc(Cl)ccc3C(F)(F)F)CCN4)ccn2)CC1
< 50 | – | < 50 | < 50 | – | 80.2 | < 50 | – | O=C(O)c1ccc(-c2cnc3c(c2)N(Cc2cc(Cl)ccc2C(F)(F)F)CCN3)cc1
< 50 | – | < 50 | 66 | – | < 50 | < 50 | – | O=C(c1ccc(-c2cnc3c(c2)N(Cc2cc(Cl)ccc2C(F)(F)F)CCN3)cc1)N1CCCCC1
< 50 | – | < 50 | 76.6 | – | < 50 | < 50 | – | COC1CCN(C(=O)c2ccc(-c3cnc4c(c3)N(Cc3cc(Cl)ccc3C(F)(F)F)CCN4)cc2)CC1
< 50 | – | < 50 | 90.3 | – | 69.5 | < 50 | – | O=C(c1ccc(-c2cnc3c(c2)N(Cc2cc(Cl)ccc2C(F)(F)F)CCN3)cc1)N1CCC(N2CCCC2)CC1
